Positions count from the first letter of the chain named. ≈ marks a conversion by molar mass, not a printed value. Calls of active or inactive are those of the source. The rule behind the calls is not given here.
What was measured:
[1] = test system: Staphylococcus aureus subsp. aureus str. Newman; experiment: Inhibition of DltB in Taro-deficient Staphylococcus aureus Newman at 1 ug/ml after 16 to 18 hrs
Procedure, shortened: (§1)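 S. aureus overnight cultures (Newman WT, Newman ΔtarO, SEJ1 ΔltaS, RN4220 ΔypfP) diluted 1:100 in TSB and grown to OD600 ~1. Cultures were normalized to OD600 1 and diluted 1:1000. A DMSO compound dilution series was added to give final 0–32 µg/mL. Plates were incubated at 30°C for 16–18 h, then growth was read as OD600.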

Staphylococcus aureus [2] = experiment: Inhibition of DltB in ltaS-deficient Staphylococcus aureus SEJ1 at 1 ug/ml after 16 to 18 hrs; procedure, shortened: as §1
[3] = test system: Staphylococcus aureus subsp. aureus RN4220; experiment: Inhibition of DltB in ypfP-deficient Staphylococcus aureus RN4220 at 1 ug/ml after 16 to 18 hrs; procedure, shortened: as §1
[4] = test system: Staphylococcus aureus subsp. aureus USA300; experiment: Inhibition of DltB tn::1050 mutant in Staphylococcus aureus USA300 JE2 at 1 ug/ml after 16 to 18 hrs
[5] = test system: T1, Teichoic acid D-alanyltransferase (Staphylococcus aureus), Q53662 [S175T]; experiment: Inhibition of DltB S175T mutant in Staphylococcus aureus Newman up to 32 ug/ml after 16 to 18 hrs by spectrophotometric analysis; conditions: Staphylococcus aureus subsp. aureus str. Newman
T1 sequence (whole entry): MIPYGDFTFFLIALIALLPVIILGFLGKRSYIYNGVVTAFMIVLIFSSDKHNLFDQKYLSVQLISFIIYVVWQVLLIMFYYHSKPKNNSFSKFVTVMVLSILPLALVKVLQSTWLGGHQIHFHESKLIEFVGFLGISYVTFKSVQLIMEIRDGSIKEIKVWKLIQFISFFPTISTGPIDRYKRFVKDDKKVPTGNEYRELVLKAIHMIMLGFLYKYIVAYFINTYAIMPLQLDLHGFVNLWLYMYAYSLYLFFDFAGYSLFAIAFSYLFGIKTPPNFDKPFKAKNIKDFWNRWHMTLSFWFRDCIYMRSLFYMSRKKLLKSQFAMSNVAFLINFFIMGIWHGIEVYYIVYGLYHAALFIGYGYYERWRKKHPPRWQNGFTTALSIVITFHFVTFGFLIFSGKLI

[6] = test system: T2, Teichoic acid D-alanyltransferase (Staphylococcus aureus), Q53662 [A355E]; experiment: Inhibition of DltB A355E mutant in Staphylococcus aureus Newman up to 32 ug/ml after 16 to 18 hrs by spectrophotometric analysis; conditions: Staphylococcus aureus subsp. aureus str. Newman
T2 sequence (whole entry): T1 sequence (whole entry) with T175S, A355E
Procedure, shortened: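 Broth-dilution MIC. Overnight cultures of the parent and the resistant mutants (selected in the […] background) were diluted 1:100 and grown in TSB at 30°C to OD600 ~1. They were then normalized to OD600 1 and diluted 1:1000. Compound series were made in DMSO, with 3 µL added to 147 µL of culture for a final 0–32 µg/mL. Plates were held 16–18 h at 30°C and OD600 was read.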

[7] = test system: Staphylococcus aureus subsp. aureus str. Newman; experiment: Inhibition of DltB in Staphylococcus aureus Newman assessed as suppression of 14C-D-Ala incorporation into LTA up to 16 ug/ml preincubated for 30 mins followed by 14C-D-Ala addition after 30 mins by PAGE autoradiography
Procedure, shortened: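 S. aureus Newman overnight culture diluted 1:100 and grown in TSB at 30°C to OD600 0.6. Cells were resuspended in 0.25X TSB pH 6.0 with 200 µg/mL D-cycloserine and compound at 0–16 µg/mL (eight levels), then held 30 min at 30°C, 300 rpm. Cells were then resuspended in the same buffer with compound plus 14C-D-Ala for a further 30 min. Lysates were boiled in SDS buffer and run on 4–20% Tris-glycine PAGE, then autoradiographed for labelled LTA.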

[8] = Cytotoxicity against African green monkey Vero cells assessed cell viability at 10 uM relative to control; format: toxicity, cell-based; conditions: chlorocebus sabaeus, read-out: Activity
[9] = Cytotoxicity against African green monkey Vero cells assessed cell viability at 5 uM relative to control; format: toxicity, cell-based; conditions: chlorocebus sabaeus, read-out: Activity
[10] = Cytotoxicity against African green monkey Vero cells assessed cell viability at 2.5 uM relative to control; format: toxicity, cell-based; conditions: chlorocebus sabaeus, read-out: Activity
[11] = Cytotoxicity against African green monkey Vero cells assessed cell viability at 1.3 uM relative to control; format: toxicity, cell-based; conditions: chlorocebus sabaeus, read-out: Activity
Staphylococcus aureus [12] = experiment: Antibacterial activity against wild type Staphylococcus aureus Newman at 5 ug/ml after 16 to 18 hrs; format: functional; procedure, shortened: as §1
[13] = test system: Staphylococcus aureus subsp. aureus str. Newman; experiment: Inhibition of DltB in Taro deficient Staphylococcus aureus Newman at 5 ug/ml after 16 to 18 hrs; procedure, shortened: as §1
Staphylococcus aureus [14] = experiment: Inhibition of DltB in ltaS-deficient Staphylococcus aureus SEJ1 at 5 ug/ml after 16 to 18 hrs; procedure, shortened: as §1
[15] = test system: Staphylococcus aureus subsp. aureus RN4220; experiment: Inhibition of DltB in ypfP-deficient Staphylococcus aureus RN4220 at 5 ug/ml after 16 to 18 hrs; procedure, shortened: as §1
[16] = test system: Staphylococcus aureus subsp. aureus USA300; experiment: Inhibition of DltB tn::1050 mutant in Staphylococcus aureus USA300 JE2 at 5 ug/ml after 16 to 18 hrs

Compound | inhibition [1] | inhibition (Staphylococcus aureus [2]) | inhibition [3] | inhibition [4] | MIC [5] [µg/mL] | MIC [6] [µg/mL] | inhibition [7] | viability at 10 µM [8] [%] | viability at 5 µM [9] [%] | viability at 2.5 µM [10] [%] | viability at 1.3 µM [11] [%] | Activity (Staphylococcus aureus [12]) | inhibition [13] | inhibition (Staphylococcus aureus [14]) | inhibition [15] | inhibition [16]
COc1ccc(-c2csc(NC(=O)/C=C/c3cccs3)n2)c(OC)c1 | Active | Active | Active | Active | 0.5 (≈ 1.34 µM) | > 32 | Active | 106 | 106 | 106 | 106 | – | – | – | – | –
COc1cc(NS(C)(=O)=O)ccc1Nc1c2ccccc2nc2ccccc12 | – | – | – | – | > 32 | 2 (≈ 5.08 µM) | – | – | – | – | – | Active | Active | Active | Active | Active
